For 1 molecule, inhibition and Activity results are on record in ChEMBL document CHEMBL5678799 (Biochem J, 2009).

The source made the active and inactive calls. The calls are words filed in the database; no cut-off is given here.

Assay [1] concerns MEF. Put plainly: Inhibition of mTORC2 in MEF cells assessed as reduction in NDRG1 phosphorylation incubated ay 1 uM for 30 mins by immunoblot analysis. In kind it is cell-based. The following applies: Mus musculus. The procedure, abridged: (§1)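 Cells (MEFs, wild-type or knockout, or HeLa) kept in 10% serum, then exposed 30 min to inhibitor or vehicle at the stated level. Washed twice in ice-cold PBS and lysed in Tris lysis buffer with CHAPS, phosphatase and protease inhibitors. Lysates cleared at 18000 g and immunoblotted with phospho-specific antibodies and ECL detection. Blots are representative of three experiments.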
On the technique in general: Immunoblotting shows a protein as a band on a membrane.

Assay [2] addresses Serine/threonine-protein kinase D1 (Homo sapiens) (UniProt Q15139). Put plainly: Inhibition of recombinant human N-terminal His6-tagged PKD1 (2 to 912 residues) expressed in baculovirus infected Sf21 cells assessed as remaining activity at 1 uM using KKLNRTLSVA as substrate incubated for 30 mins in presence of [gamma-33P]ATP by filter binding method relative to control.
Assay [3] concerns the target Serine/threonine-protein kinase PLK1 (Homo sapiens) (UniProt P53350). Briefly: Inhibition of recombinant human N-terminal His6-tagged PLK1 (1 to 603 residues) expressed in baculovirus infected Sf21 cells assessed as remaining activity at 10 uM using ISDELMDATFADQEAKKK as substrate incubated for 30 mins in presence of [gamma-33P]ATP by filter binding method relative to control. A digest of the protocol: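 Radiometric panel assay run robotically at 21 °C for 30 min, linear in time and enzyme. […] Activity is expressed as percentage of the compound-omitted control, averaged from triplicates ± S.D.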

In assay [4] the target is Mitogen-activated protein kinase; ERK1/ERK2 (Homo sapiens) (UniProt P27361+P28482). Put plainly: Inhibition of ERK1/2 in serum starved/PMA-stimulated HEK293 cells assessed as reduction in RSK phosphorylation at T573 residues at 1 uM incubated for 30 mins by immunoblot analysis. Type of assay: cell-based.
Mitogen-activated protein kinase; ERK1/ERK2 (Homo sapiens), sequence (P27361 whole entry, looked up, the tested form may be a part): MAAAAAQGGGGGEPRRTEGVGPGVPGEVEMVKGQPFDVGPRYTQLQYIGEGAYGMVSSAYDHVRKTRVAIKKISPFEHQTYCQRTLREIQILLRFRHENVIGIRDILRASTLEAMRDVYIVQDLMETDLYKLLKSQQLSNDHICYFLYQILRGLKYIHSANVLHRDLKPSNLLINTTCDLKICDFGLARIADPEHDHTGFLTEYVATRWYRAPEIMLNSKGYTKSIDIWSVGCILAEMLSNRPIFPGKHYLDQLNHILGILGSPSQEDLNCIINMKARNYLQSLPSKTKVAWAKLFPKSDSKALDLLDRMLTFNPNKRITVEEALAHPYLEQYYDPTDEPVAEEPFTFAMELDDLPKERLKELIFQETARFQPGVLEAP
Mitogen-activated protein kinase; ERK1/ERK2 (Homo sapiens), sequence (P28482 whole entry, looked up, the tested form may be a part): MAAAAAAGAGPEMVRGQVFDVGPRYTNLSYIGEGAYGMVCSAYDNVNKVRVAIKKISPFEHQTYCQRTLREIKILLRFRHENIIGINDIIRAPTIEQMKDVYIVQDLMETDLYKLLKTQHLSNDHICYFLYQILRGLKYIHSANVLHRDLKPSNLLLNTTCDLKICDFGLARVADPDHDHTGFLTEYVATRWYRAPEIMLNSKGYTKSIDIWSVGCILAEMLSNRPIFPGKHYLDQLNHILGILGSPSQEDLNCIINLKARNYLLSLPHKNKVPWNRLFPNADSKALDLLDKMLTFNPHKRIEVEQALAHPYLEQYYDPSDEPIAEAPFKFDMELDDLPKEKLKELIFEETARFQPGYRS
Assay [5] has as its target Mitogen-activated protein kinase 8 (Homo sapiens) (UniProt P45983). Briefly: Inhibition of recombinant human His6-tagged JNK1alpha1 (1 to 384 residues) expressed in baculovirus infected Sf21 cells assessed as remaining activity at 1 uM using ATF2 as substrate incubated for 30 mins in presence of [gamma-33P]ATP by filter binding method relative to control. The procedure, abridged: (§2)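 Robotic radiometric panel assay, 30 min at room temperature (21 °C), with 10 mM magnesium acetate. […] Compound at 1 or 10 µM. Residual activity expressed relative to compound-free control; triplicate average ± S.D.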

In assay [6] the target is Serine/threonine-protein kinase PAK 5 (Homo sapiens) (UniProt Q9P286). Put plainly: Inhibition of recombinant human N-terminal GST-tagged PAK5 (2 to 719 residues) expressed in Escherichia coli assessed as remaining activity at 10 uM using RRRLSFAEPG as substrate incubated for 30 mins in presence of [gamma-33P]ATP by filter binding method relative to control. A digest of the protocol: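 Panel assays were run for 30 min at 21 °C, within the linear range for time and enzyme. […] Results are percent activity remaining relative to compound-free control, averaged from triplicate ± S.D.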
Serine/threonine-protein kinase PAK 5 (Homo sapiens), sequence (Q9P286 whole entry, looked up, the tested form may be a part): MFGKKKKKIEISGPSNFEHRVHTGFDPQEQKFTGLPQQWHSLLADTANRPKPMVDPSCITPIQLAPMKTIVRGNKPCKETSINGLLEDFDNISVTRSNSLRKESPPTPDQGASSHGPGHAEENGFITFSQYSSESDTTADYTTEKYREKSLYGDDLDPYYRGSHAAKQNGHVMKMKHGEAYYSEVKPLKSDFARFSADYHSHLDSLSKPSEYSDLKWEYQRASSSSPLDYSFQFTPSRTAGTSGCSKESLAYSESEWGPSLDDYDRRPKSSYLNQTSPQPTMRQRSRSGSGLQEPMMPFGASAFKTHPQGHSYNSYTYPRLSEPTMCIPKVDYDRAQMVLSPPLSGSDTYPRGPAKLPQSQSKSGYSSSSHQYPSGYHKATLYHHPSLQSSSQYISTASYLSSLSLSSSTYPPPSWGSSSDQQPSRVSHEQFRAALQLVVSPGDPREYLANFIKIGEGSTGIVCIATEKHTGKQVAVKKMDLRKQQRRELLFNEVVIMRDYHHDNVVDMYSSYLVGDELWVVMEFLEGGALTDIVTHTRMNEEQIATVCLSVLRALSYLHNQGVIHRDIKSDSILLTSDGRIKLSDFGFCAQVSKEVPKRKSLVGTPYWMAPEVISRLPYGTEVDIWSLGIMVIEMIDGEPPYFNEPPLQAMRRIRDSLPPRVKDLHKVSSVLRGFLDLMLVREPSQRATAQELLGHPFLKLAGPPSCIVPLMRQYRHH

Assay [7] addresses Tyrosine-protein kinase BTK (Homo sapiens) (UniProt Q06187). Briefly: Inhibition of recombinant human N-terminal His6-tagged BTK (2 to 659 residues) expressed in baculovirus infected Sf21 cells assessed as remaining activity at 10 uM using KVEKIGEGTYGVVYK as substrate incubated for 30 mins in presence of [gamma-33P]ATP by filter binding method relative to control. The procedure, abridged: (§3)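 Incubation was 30 min at room temperature (21 °C) under conditions linear with time and enzyme amount. Activity is reported as percent of control lacking compound, triplicate mean ± S.D.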

For assay [8], the system named is MEF. Put plainly: Inhibition of mTORC2 in serum starved MEF cells assessed as reduction IGF1-stimulated AKT phosphorylation at Thr308 residue at 100 to 1000 nM incubated for 20 mins by immunoblot analysis. In kind it is cell-based. The following applies: Mus musculus, dose 100-1000 nM. A digest of the protocol:
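Serum withdrawn 16 h. Inhibitor or vehicle given 30 min before stimulation with 50 ng/ml IGF-1 for 20 min. Lysed in Tris lysis buffer and immunoblotted for Akt Thr308 phosphorylation with ECL detection. Applies to HEK-293 and to wild-type, Rictor, Sin1 or mLST8 knockout MEFs. Three independent experiments.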

Assay [9] deals with Protein kinase C alpha type (Homo sapiens) (UniProt P17252). Put plainly: Inhibition of recombinant human N-terminal His6-tagged PKCalpha (1 to 672 residues) expressed in baculovirus infected Sf21 cells assessed as remaining activity at 10 uM using Histone H1 as substrate incubated for 30 mins in presence of [gamma-33P]ATP by filter binding method relative to control.
Assay [10] concerns the target Mitogen-activated protein kinase 12 (Homo sapiens) (UniProt P53778). Briefly: Inhibition of recombinant human N-terminal GST-tagged P38gamma (1 to 367 residues) expressed in Escherichia coli assessed as remaining activity at 1 uM using MBP as substrate incubated for 30 mins in presence of [gamma-33P]ATP by filter binding method relative to control. A digest of the protocol:
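Radiometric kinase panel run robotically at room temperature (21 °C) for 30 min, linear in time and enzyme. […] Activity is expressed as percent of control without compound, from triplicate determinations ± S.D.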

For assay [11], the target named is Serine/threonine-protein kinase pim-3 (Homo sapiens) (UniProt Q86V86). Put plainly: Inhibition of recombinant human N-terminal His6-tagged PIM3 (2 to 326 residues) expressed in baculovirus infected Sf21 cells assessed as remaining activity at 10 uM using RSRHSSYPAGT as substrate incubated for 30 mins in presence of [gamma-33P]ATP by filter binding method relative to control.

Assay [12] concerns the target Serine/threonine-protein kinase 26 (Homo sapiens) (UniProt Q9P289). Put plainly: Inhibition of recombinant human N-terminal His6-tagged MST4 (1 to 416 residues) expressed in baculovirus infected Sf21 cells assessed as remaining activity at 1 uM using MBP as substrate incubated for 30 mins in presence of [gamma-33P]ATP by filter binding method relative to control.
Assay [13] concerns the target Maternal embryonic leucine zipper kinase (Homo sapiens) (UniProt Q14680). Put plainly: Inhibition of recombinant human N-terminal GST/C-terminal His6-tagged MELK (2 to 651 residues) expressed in Escherichia coli assessed as remaining activity at 1 uM using KKLNRTLSFAEPG as substrate incubated for 30 mins in presence of [gamma-33P]ATP by filter binding method relative to control. A digest of the protocol:
as §3

Assay [14] addresses Serine/threonine-protein kinase Chk1 (Homo sapiens) (UniProt O14757). Put plainly: Inhibition of recombinant human N-terminal GST-tagged CHK1 (1 to 476 residues) expressed in baculovirus infected Sf21 cells assessed as remaining activity at 1 uM using CHKtide as substrate incubated for 30 mins in presence of [gamma-33P]ATP by filter binding method relative to control. A digest of the protocol:
as §2

For assay [15], the target named is Serine/threonine-protein kinase mTOR (Mus musculus) (UniProt Q9JLN9). Put plainly: Inhibition of mTOR in MEF cells assessed as reduction in 4E-BP1 phosphorylation at T37/46 residues at 1 uM incubated for 30 mins by immunoblot analysis. Type of assay: cell-based. A digest of the protocol:
as §1

Maternal embryonic leucine zipper kinase (Homo sapiens), sequence (Q14680 whole entry, looked up, the tested form may be a part): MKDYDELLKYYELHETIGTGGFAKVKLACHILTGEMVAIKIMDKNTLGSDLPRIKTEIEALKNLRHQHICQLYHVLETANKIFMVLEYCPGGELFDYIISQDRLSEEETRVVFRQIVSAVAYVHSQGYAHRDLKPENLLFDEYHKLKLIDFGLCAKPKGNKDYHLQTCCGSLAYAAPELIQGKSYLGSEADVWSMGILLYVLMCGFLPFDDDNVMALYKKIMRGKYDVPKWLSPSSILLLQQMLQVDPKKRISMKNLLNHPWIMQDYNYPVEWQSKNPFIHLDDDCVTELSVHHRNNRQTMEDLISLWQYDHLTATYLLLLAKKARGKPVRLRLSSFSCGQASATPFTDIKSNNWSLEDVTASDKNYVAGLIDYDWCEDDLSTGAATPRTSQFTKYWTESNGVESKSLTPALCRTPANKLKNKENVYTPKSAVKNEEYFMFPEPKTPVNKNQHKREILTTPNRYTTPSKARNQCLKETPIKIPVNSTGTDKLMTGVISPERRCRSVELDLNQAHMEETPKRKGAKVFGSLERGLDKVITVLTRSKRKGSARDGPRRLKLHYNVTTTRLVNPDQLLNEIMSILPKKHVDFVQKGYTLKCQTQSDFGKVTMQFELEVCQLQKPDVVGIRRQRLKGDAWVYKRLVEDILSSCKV
Serine/threonine-protein kinase D1 (Homo sapiens), sequence (Q15139 whole entry, looked up, the tested form may be a part): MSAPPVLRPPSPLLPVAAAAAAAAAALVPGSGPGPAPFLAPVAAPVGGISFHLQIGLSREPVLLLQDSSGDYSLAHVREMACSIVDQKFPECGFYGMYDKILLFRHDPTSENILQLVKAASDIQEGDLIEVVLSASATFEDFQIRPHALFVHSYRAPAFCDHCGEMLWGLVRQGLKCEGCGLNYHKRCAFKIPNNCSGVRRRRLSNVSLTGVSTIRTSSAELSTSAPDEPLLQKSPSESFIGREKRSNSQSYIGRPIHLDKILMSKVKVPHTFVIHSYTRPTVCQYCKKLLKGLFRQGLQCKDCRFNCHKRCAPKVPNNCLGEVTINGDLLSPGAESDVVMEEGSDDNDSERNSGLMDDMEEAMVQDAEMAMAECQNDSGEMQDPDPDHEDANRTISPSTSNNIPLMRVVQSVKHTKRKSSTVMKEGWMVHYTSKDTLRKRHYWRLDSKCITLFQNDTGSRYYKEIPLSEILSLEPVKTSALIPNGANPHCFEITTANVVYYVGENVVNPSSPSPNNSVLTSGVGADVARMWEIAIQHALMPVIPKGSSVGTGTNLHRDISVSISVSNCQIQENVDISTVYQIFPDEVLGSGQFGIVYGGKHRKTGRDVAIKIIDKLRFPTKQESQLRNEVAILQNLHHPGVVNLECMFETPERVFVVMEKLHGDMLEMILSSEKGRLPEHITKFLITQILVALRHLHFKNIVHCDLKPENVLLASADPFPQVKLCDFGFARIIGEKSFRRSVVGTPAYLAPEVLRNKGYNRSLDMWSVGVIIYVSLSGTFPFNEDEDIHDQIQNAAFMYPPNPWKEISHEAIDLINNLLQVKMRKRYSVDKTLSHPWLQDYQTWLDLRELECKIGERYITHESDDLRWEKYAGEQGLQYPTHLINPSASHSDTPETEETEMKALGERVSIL
Mitogen-activated protein kinase 8 (Homo sapiens), sequence (P45983 whole entry, the tested form may be a part): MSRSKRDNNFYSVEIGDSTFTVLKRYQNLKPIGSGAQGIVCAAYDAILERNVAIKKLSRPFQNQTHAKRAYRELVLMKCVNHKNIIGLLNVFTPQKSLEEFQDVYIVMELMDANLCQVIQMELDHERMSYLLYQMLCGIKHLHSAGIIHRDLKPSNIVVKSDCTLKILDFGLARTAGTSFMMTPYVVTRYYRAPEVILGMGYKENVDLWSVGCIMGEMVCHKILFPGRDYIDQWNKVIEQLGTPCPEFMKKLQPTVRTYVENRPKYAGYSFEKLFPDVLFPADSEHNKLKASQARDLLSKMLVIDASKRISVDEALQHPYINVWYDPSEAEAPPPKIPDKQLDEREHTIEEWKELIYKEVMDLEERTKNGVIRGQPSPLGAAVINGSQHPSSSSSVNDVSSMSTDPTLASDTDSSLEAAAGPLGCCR
Serine/threonine-protein kinase 26 (Homo sapiens), sequence (Q9P289 2-416 limits assumed): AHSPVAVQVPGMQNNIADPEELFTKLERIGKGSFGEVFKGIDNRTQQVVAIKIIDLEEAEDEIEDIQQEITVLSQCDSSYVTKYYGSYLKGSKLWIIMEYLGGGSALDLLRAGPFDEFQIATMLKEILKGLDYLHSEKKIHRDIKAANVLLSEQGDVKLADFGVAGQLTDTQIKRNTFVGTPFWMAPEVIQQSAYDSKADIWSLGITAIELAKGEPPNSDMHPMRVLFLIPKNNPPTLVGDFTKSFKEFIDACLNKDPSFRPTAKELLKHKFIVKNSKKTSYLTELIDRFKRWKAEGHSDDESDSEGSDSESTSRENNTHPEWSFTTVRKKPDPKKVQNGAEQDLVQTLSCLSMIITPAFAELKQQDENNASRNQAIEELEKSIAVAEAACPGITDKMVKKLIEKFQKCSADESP
Mitogen-activated protein kinase 12 (Homo sapiens), sequence (P53778 whole entry, the tested form may be a part): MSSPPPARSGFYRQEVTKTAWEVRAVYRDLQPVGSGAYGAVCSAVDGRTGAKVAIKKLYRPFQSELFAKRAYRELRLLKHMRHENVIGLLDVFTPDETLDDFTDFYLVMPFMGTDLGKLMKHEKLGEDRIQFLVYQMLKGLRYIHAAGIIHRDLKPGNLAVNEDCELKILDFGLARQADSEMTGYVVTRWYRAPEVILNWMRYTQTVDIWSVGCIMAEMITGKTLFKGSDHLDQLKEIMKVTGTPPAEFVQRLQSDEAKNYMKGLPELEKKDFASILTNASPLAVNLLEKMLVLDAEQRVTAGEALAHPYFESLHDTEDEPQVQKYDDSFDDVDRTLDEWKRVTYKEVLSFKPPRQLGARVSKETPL

As for `COc1ccc(-c2ccc3c(N4CCOCC4)nc(N4C[C@@H](C)O[C@@H](C)C4)nc3n2)cc1CO` [Ku-0063794], the inhibition entry (in the assay with MEF [1]; in the assay on MEF [8]; in [15]) was “Active” each time. Further, the Activity in assay [2] turned out to be 80%; in [3], 94%; in assay [5], 80%; in [6] it was 81%; in assay [7], 81%; in [9] it was 86%. The Activity turned out to be 89% in assay [10]; 75% in assay [11]; 87% in [12]; 91% in assay [13]; 87% in assay [14]. Further, the inhibition entry in [4] is “inactive”.
